Columns and labels:
[1] = target: Nitric oxide synthase, inducible (Homo sapiens, UniProt P35228); assay: Inhibitory activity of compound against human inducible nitric oxide synthase
Nitric oxide synthase 3 = target: T1, Nitric oxide synthase 3 (Homo sapiens, UniProt P29474); assay: Inhibitory activity against human endothelial nitric oxide synthase
T1 sequence (P29474 whole entry): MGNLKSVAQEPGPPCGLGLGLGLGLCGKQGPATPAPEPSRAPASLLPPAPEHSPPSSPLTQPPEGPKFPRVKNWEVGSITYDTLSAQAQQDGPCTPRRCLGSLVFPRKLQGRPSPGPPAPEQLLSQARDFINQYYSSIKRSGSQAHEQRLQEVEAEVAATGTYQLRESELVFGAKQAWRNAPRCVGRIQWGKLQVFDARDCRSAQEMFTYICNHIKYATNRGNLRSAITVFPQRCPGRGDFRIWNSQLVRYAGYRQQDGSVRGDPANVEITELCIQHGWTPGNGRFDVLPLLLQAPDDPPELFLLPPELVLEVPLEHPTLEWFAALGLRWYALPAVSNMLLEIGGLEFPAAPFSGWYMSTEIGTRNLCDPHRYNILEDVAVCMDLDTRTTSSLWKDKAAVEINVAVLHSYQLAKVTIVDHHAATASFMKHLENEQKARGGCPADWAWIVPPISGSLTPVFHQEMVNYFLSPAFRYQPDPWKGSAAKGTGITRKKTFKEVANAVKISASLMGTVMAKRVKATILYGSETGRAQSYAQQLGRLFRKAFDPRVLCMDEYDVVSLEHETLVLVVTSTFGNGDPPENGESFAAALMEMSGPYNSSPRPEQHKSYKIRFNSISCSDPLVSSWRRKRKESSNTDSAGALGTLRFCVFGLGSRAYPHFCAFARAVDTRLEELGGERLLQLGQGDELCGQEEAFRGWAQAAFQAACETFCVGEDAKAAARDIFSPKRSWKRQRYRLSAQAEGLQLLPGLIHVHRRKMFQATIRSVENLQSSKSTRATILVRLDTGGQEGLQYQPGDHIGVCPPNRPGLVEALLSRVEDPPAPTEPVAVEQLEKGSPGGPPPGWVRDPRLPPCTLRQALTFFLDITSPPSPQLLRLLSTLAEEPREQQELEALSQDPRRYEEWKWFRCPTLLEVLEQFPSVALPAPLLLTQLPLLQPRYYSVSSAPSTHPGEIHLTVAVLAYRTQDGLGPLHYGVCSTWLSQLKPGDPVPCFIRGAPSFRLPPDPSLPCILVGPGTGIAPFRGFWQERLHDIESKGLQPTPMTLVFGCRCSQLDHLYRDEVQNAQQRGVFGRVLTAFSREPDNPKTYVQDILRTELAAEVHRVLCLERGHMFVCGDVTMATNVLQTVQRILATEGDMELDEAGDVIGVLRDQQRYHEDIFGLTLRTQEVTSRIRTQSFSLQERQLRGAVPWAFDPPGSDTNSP

DLD-1 = assay: Inhibitory activity against synthesis of inducible nitric oxide synthase by DLD-1 cells; assay type: functional, cell-based; conditions: Homo sapiens
Summary of the method: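 Intact human DLD-1 cells preincubated with a cytokine cocktail to induce NO production; inhibition of NO production measured; IC50 is the mean of at least two separate measurements.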

Rattus norvegicus [2] = assay: Inhibition of LPS induced nitrite production in rat following 4 hr of oral administration; assay type: functional; conditions: read-out: ID50 (the source's name)
Nitric oxide synthase 1 [3] = target: T2, Nitric oxide synthase 1 (Homo sapiens, UniProt P29475); assay: Inhibitory activity against human neuronal nitric oxide synthase
[4] = target: T3, Nitric oxide synthase 3 (Homo sapiens) (UniProt P29474); assay: Inhibitory activity of 100 uM compound against human endothelial nitric oxide synthase
T3 sequence (whole entry): T1 sequence (P29474 whole entry)

[5] = Pharmacokinetic parameter pKa for amidine group of compound was evaluated; assay type: physicochemical
[6] = target: T3, Nitric oxide synthase 3 (Homo sapiens); assay: Inhibitory activity of 100 uM compound against human endothelial nitric oxide synthase; Range is […]%-[…]%
Nitric oxide synthase 1 [7] = target: T2, Nitric oxide synthase 1; assay: Inhibitory activity of 100 uM compound against human neuronal nitric oxide synthase; Range is […]%-[…]%
Rattus norvegicus [8] = species on record: Rattus norvegicus; assay: animal or person
Nitric oxide synthase 1 [9] = target: T2, Nitric oxide synthase 1; assay: Inhibitory activity of 100 uM compound against human neuronal nitric oxide synthase; range is […]%-[…]%; conditions: at 100 µM
[10] = target: T3, Nitric oxide synthase 3 (Homo sapiens); assay: Inhibitory activity of 100 uM compound against human endothelial nitric oxide synthase; range is […]%-[…]%; conditions: at 100 µM

Chain of Nitric oxide synthase, inducible (P35228 whole entry): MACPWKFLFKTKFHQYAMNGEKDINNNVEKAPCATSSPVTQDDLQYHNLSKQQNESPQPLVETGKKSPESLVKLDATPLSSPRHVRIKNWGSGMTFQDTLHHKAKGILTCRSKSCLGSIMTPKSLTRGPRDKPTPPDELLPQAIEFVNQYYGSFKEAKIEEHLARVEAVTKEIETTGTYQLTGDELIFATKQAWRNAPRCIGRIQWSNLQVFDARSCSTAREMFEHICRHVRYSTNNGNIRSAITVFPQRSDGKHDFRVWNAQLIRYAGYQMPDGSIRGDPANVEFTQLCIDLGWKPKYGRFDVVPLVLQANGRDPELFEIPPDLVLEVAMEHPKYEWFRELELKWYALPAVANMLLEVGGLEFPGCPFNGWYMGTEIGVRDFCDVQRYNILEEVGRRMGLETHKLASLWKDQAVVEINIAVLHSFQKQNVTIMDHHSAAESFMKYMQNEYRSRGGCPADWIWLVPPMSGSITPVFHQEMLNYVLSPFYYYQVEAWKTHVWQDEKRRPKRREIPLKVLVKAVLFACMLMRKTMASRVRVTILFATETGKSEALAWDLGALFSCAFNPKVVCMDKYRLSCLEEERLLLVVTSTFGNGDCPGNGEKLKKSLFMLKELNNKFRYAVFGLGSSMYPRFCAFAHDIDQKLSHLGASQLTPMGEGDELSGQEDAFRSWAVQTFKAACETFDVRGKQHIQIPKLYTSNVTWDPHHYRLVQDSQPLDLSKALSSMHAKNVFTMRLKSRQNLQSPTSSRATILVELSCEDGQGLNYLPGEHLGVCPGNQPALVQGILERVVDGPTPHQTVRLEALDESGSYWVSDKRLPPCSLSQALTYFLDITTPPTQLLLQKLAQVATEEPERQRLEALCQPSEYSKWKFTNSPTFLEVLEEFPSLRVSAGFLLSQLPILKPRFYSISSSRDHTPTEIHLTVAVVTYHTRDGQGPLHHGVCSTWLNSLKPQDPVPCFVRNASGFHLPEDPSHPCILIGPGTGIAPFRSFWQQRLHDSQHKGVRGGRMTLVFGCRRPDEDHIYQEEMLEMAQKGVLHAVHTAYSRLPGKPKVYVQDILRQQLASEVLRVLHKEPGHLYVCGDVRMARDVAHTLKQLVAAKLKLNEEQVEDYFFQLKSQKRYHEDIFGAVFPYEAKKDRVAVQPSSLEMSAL
T2 sequence (P29475 whole entry): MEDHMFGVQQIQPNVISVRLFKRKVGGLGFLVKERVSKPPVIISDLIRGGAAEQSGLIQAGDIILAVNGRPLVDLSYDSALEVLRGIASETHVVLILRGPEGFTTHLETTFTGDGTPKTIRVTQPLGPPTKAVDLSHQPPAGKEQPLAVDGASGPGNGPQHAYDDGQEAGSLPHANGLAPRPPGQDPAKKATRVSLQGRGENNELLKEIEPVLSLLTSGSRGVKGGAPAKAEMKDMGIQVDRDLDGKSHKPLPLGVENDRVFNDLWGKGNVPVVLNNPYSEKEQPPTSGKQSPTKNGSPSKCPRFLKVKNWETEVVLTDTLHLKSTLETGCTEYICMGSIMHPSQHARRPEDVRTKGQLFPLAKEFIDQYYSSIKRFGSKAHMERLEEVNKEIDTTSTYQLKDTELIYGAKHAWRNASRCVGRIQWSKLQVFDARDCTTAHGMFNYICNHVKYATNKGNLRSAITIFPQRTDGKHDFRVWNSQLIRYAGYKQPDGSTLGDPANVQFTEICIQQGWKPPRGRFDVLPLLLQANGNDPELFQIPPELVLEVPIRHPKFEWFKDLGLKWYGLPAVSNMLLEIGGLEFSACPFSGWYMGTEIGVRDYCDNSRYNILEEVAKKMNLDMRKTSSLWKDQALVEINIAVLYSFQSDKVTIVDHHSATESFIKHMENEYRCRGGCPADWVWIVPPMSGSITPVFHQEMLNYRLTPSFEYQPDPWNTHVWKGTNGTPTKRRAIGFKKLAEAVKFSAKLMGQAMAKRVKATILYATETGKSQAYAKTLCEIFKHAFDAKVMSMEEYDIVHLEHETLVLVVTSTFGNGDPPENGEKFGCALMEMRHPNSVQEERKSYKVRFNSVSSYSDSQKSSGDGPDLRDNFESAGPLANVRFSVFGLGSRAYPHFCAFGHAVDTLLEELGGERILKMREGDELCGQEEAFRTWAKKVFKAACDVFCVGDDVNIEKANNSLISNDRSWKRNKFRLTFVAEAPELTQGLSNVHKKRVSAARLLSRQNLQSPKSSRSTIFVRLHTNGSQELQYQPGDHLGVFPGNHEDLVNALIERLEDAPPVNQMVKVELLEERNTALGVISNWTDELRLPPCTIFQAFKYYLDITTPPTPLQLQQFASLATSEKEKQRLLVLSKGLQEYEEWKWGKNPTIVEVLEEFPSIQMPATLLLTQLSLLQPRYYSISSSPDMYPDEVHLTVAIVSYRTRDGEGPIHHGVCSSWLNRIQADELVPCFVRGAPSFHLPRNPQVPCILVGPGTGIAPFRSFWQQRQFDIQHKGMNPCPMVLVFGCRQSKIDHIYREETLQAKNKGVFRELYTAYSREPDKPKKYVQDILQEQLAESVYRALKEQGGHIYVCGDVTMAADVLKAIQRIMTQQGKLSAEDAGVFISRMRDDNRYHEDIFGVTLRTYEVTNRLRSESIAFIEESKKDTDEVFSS

Structure (SMILES) | IC50 [1] | IC50 (DLD-1) | IC50 (Nitric oxide synthase 1 [3]) | ED50 (Rattus norvegicus [2]) | other results
CC1N=C(N)c2ccccc2N1 (configuration not stated) | 9.8 µM | – | – | – | –
CCC1N=C(N)c2ccccc2N1 (configuration not stated) | 0.9 µM | – | – | – | –
CCC1(C)N=C(N)c2ccccc2N1 (configuration not stated) | 32 µM | – | – | – | –
COC(=O)[C@@H](N)CCCNC(=N)N[N+](=O)[O-] [L-NAME] | – | > 300 µM | 0.15 µM | > 300 µmol/kg | –
NC1=NC(c2cccs2)Nc2ccccc21 (configuration not stated) | 0.4 µM | – | – | – | –
N=C(N)NN [PIMAGEDINE] | 3.9 µM | > 1000 µM | 5.9 µM | – | IC50 (Nitric oxide synthase 3): 100 µM
NC1=NCNc2ccccc21 | 40 µM | – | – | – | –
N#Cc1ccc(C(=O)N2CCC3(CC2)N=C(N)c2c(F)ccc(F)c2N3)cn1 | – | 0.9 µM | – | 3 µmol/kg | ED50 (Rattus norvegicus [8]): ~10 µmol/kg; inhibition [6]: 50%
CC1(C)N=C(N)c2ccccc2N1 | 52 µM | – | – | – | –
NC1=NC(c2ccccc2)Nc2ccccc21 (configuration not stated) | 2.5 µM | – | – | – | –
NC1=NC(C2CCCC2)Nc2ccccc21 (configuration not stated) | 4.5 µM | – | – | – | –
NC1=NC(c2ccco2)Nc2c(F)ccc(F)c21 (configuration not stated) | 0.002 µM | 0.2 µM | 0.06 µM | 16 µmol/kg | IC50 (Nitric oxide synthase 3): 0.18 µM
NC1=NC(C2CCC2)Nc2ccccc21 (configuration not stated) | 1.1 µM | – | – | – | –
CNC(=N)NCCC[C@H](N)C(=O)O [TILARGININE] | – | 21 µM | – | 700 µmol/kg | –
NC1=NC2(CCNCC2)Nc2ccccc21 | ~50 µM | – | – | – | –
NC1=NC(C2CC2)Nc2ccccc21 (configuration not stated) | 1.1 µM | – | – | – | –

More lines, main results first:

IC50 [1] | IC50 (DLD-1) | IC50 (Nitric oxide synthase 1 [3]) | Structure (SMILES) | ED50 (Rattus norvegicus [2]) | other results
0.1 µM | 2.8 µM | 1.5 µM | CC(=N)NCCCC[C@H](N)C(=O)O [L-NIL] | 9 µmol/kg | IC50 (Nitric oxide synthase 3): 2.6 µM
0.02 µM | 1.2 µM | 1 µM | NC1=NC(C2CCC2)Nc2cccc(F)c21 (configuration not stated) | > 30 µmol/kg | IC50 (Nitric oxide synthase 3): 4.6 µM
0.067 µM | 12 µM | 70 µM | NC1=NC2(CCN(C(=O)c3ccsc3)CC2)Nc2cccc(F)c21 | – | inhibition [4]: < 25%
0.048 µM | 1.6 µM | 3.3 µM | N#Cc1ccc(C(=O)N2CCC3(CC2)N=C(N)c2c(F)ccc(F)c2N3)cc1 | 3 µmol/kg | pKa [5]: 8.4; inhibition [6]: 50%
0.05 µM | 4 µM | 3.5 µM | NC1=NC(c2ccc(F)cc2)Nc2cccc(F)c21 (configuration not stated) | > 30 µmol/kg | inhibition [4]: < 25%
0.2 µM | – | – | NC1=NC(c2ccco2)Nc2ccccc21 (configuration not stated) | – | –
0.039 µM | 11 µM | – | CSCCOC(=O)N1CCC2(CC1)N=C(N)c1c(F)cccc1N2 | – | inhibition (Nitric oxide synthase 1 [7]): 50%; inhibition [6]: 50%
0.035 µM | 9.6 µM | 40 µM | CCOC(=O)N1CCC2(CC1)N=C(N)c1c(F)cccc1N2 | – | IC50 (Nitric oxide synthase 3): 100 µM
0.3 µM | > 500 µM | 50 µM | CCOC(=O)N1CCC2(CC1)N=C(N)c1sccc1N2 | – | IC50 (Nitric oxide synthase 3): 100 µM
0.047 µM | 9.2 µM | – | CCOC(=O)N1CCC2(CC1)N=C(N)c1c(Cl)cccc1N2 | – | inhibition (Nitric oxide synthase 1 [9]): 50%; inhibition [10]: 50%
0.027 µM | 4.5 µM | 12 µM | N#Cc1ccc(C(=O)N2CCC3(CC2)N=C(N)c2c(F)cccc2N3)cc1 | 14 µmol/kg | pKa [5]: 9.1; inhibition [6]: 50%

Reference: ChEMBL document CHEMBL1136724 (J Med Chem, 2003)
